Laboratory results: ChEMBL document CHEMBL2417509, “Synthesis and biological evaluation of prodigiosene conjugates of porphyrin, estrone and 4-hydroxytamoxifen” (2013)

Columns and labels:
Type in all cases: functional
SW-620 = assay: Cytotoxicity against human SW620 cells after 2 days by sulforhodamine B assay; conditions: SW-620, 48 h
Method in brief: (§1)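 NCI DTP NCI60 multi-dose screen (59 human tumour lines available). Cells exposed to compound over a 5-log mol/L concentration range for 2 days, then fixed and stained with sulphorhodamine B, with optical density read. Growth inhibition calculated relative to time-zero cells and untreated cells, giving GI50 (half-maximal growth inhibition concentration). Average of two replicates.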

UACC-257 = assay: Cytotoxicity against human UACC257 cells after 2 days by sulforhodamine B assay; conditions: UACC-257, 48 h; for CC50: read-out: LC50 (the source's name); method in brief: as §1
U-251 = assay: Cytotoxicity against human U251 cells after 2 days by sulforhodamine B assay; conditions: U-251, 48 h; method in brief: as §1
MDA-MB-468 = assay: Cytotoxicity against human MDA-MB-468 cells after 2 days by sulforhodamine B assay; conditions: MDA-MB-468, 48 h
Method in brief: (§2)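 NCI60 multi-dose screen, 59 human tumour lines available. Cells exposed to compound across a 5-log mol/L concentration range for 2 days, then fixed and stained with sulphorhodamine B, optical density read. Growth inhibition calculated against time-zero control and untreated cells. GI50 derived from the dose series, average of two replicates.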

UACC-62 = assay: Cytotoxicity against human UACC62 cells after 2 days by sulforhodamine B assay; conditions: UACC-62, 48 h; for CC50: read-out: LC50 (the source's name); method in brief: as §1
Malme-3M = assay: Cytotoxicity against human MALME-3M cells after 2 days by sulforhodamine B assay; conditions: 48 h; method in brief: as §2
A549 = assay: Cytotoxicity against human A549/ATCC cells after 2 days by sulforhodamine B assay; conditions: A549, 48 h; method in brief: as §2
HL-60(TB) = assay: Cytotoxicity against human HL-60(TB) cells after 2 days by sulforhodamine B assay; conditions: HL-60, 48 h; for CC50: read-out: LC50 (the source's name)
Method in brief: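 NCI60 multi-dose screen: cells exposed to compound over a 5-log mol/L concentration range for 2 days, then fixed and stained with sulphorhodamine B and optical density read. Growth inhibition calculated relative to time-zero control and untreated cells; GI50 reported as average of two replicates.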

HCT-15 = assay: Cytotoxicity against human HCT15 cells after 2 days by sulforhodamine B assay; conditions: HCT-15, 48 h; method in brief: as §2
MDA-MB-435 = assay: Cytotoxicity against human MDA-MB-435 cells after 2 days by sulforhodamine B assay; conditions: MDA-MB-435, 48 h; for CC50: read-out: LC50 (the source's name); method in brief: as §2
BT-549 = assay: Cytotoxicity against human BT549 cells after 2 days by sulforhodamine B assay; conditions: BT-549, 48 h; method in brief: as §2
HOP-92 = assay: Cytotoxicity against human HOP92 cells after 2 days by sulforhodamine B assay; conditions: HOP-92, 48 h; for CC50: read-out: LC50 (the source's name); method in brief: as §2
HOP-62 = assay: Cytotoxicity against human HOP62 cells after 2 days by sulforhodamine B assay; conditions: HOP-62, 48 h; for CC50: read-out: LC50 (the source's name); method in brief: as §2
K562 = assay: Cytotoxicity against human K562 cells after 2 days by sulforhodamine B assay; conditions: K562, 48 h; method in brief: as §2
OVCAR-4 = assay: Cytotoxicity against human OVCAR4 cells after 2 days by sulforhodamine B assay; conditions: OVCAR-4, 48 h; method in brief: as §2
ACHN = assay: Cytotoxicity against human ACHN cells after 2 days by sulforhodamine B assay; conditions: 48 h; method in brief: as §2
IGROV-1 = assay: Cytotoxicity against human IGROV1 cells after 2 days by sulforhodamine B assay; conditions: IGROV-1, 48 h; method in brief: as §2
M14 = assay: Cytotoxicity against human M14 cells after 2 days by sulforhodamine B assay; conditions: M14, 48 h; for CC50: read-out: LC50 (the source's name); method in brief: as §2
SK-MEL-5 = assay: Cytotoxicity against human SK-MEL-5 cells after 2 days by sulforhodamine B assay; conditions: SK-MEL-5, 48 h; method in brief: as §2
TK-10 = assay: Cytotoxicity against human TK10 cells after 2 days by sulforhodamine B assay; conditions: TK-10, 48 h; method in brief: as §1
SF-295 = assay: Cytotoxicity against human SF295 cells after 2 days by sulforhodamine B assay; conditions: SF-295, 48 h; method in brief: as §2
NCI-H522 = assay: Cytotoxicity against human NCI-H522 cells after 2 days by sulforhodamine B assay; conditions: NCI-H522, 48 h; method in brief: as §2
SN12C = assay: Cytotoxicity against human SN12C cells after 2 days by sulforhodamine B assay; conditions: 48 h; for CC50: read-out: LC50 (the source's name); method in brief: as §2
DU-145 = assay: Cytotoxicity against human DU145 cells after 2 days by sulforhodamine B assay; conditions: DU-145, 48 h; method in brief: as §2
PC-3 = assay: Cytotoxicity against human PC3 cells after 2 days by sulforhodamine B assay; conditions: PC-3, 48 h; method in brief: as §2
NCI-H322M = assay: Cytotoxicity against human NCI-H322M cells after 2 days by sulforhodamine B assay; conditions: 48 h; method in brief: as §2
LOX IMVI = assay: Cytotoxicity against human LOXIMVI cells after 2 days by sulforhodamine B assay; conditions: 48 h; method in brief: as §2
SNB-75 = assay: Cytotoxicity against human SNB75 cells after 2 days by sulforhodamine B assay; conditions: SNB-75, 48 h; method in brief: as §1
KM12 = assay: Cytotoxicity against human KM12 cells after 2 days by sulforhodamine B assay; conditions: KM12, 48 h; method in brief: as §2
T47D = assay: Cytotoxicity against human T47D cells after 2 days by sulforhodamine B assay; conditions: 48 h; method in brief: as §1

## CCC(=C(c1ccc(OCCN(C)C)cc1)c1ccc(OC(=O)CCCCC(=O)C2=C(C)/C(=C/c3[nH]c(-c4ccc[nH]4)cc3OC)N=C2C)cc1)c1ccccc1
SW-620
  GI50: 3.16 µM
  LC50 (concentration killing 50% of cells): 34.7 µM
  TGI: 11.5 µM
UACC-257
  GI50: 12 µM
  TGI: 28.8 µM
  CC50: 69.2 µM
U-251
  GI50: 7.76 µM
  LC50: > 100 µM
  TGI: 30.2 µM
MDA-MB-468
  GI50: 2.45 µM
  LC50: 41.7 µM
  TGI: 14.8 µM
UACC-62
  GI50: 4.9 µM
  TGI: 17.8 µM
  CC50: 45.7 µM
Malme-3M
  GI50: 9.33 µM
  LC50: > 100 µM
  TGI: 34.7 µM
A549
  GI50: 3.89 µM
  LC50 (concentration giving 50% net cell kill): 50.1 µM
  TGI: 15.8 µM
HL-60(TB)
  GI50: 18.2 µM
  TGI: 41.7 µM
  CC50: 97.7 µM
HCT-15
  GI50: 4.47 µM
  LC50: > 100 µM
  TGI: 28.8 µM
MDA-MB-435
  GI50: 6.92 µM
  TGI: 45.7 µM
  CC50: > 100 µM
BT-549
  GI50: 3.55 µM
  LC50 (concentration killing 50% of cells present at time zero): 41.7 µM
  TGI: 17 µM
HOP-92
  GI50: 1.12 µM
  TGI: 6.31 µM
  CC50: 47.9 µM
HOP-62
  GI50: 12.3 µM
  TGI: 24.5 µM
  CC50: 50.1 µM
K562
  GI50: 3.16 µM
  LC50 (concentration killing 50% of cells): 72.4 µM
  TGI: 12.6 µM
OVCAR-4
  GI50: 4.37 µM
  LC50 (concentration killing 50% of cells): 70.8 µM
  TGI: 22.4 µM
ACHN
  GI50: 4.79 µM
  LC50 (concentration killing 50% of cells): 77.6 µM
  TGI: 22.9 µM
IGROV-1
  GI50: 13.2 µM
  LC50: > 100 µM
  TGI: 45.7 µM
M14
  GI50: 1.82 µM
  TGI: 3.98 µM
  CC50: 8.71 µM
SK-MEL-5
  GI50: 1.62 µM
  LC50 (concentration killing 50% of cells): 6.03 µM
  TGI: 3.09 µM
TK-10
  GI50: 12.9 µM
  LC50: 50.1 µM
  TGI: 25.1 µM
SF-295
  GI50: 7.24 µM
  LC50: 45.7 µM
  TGI: 20.4 µM
NCI-H522
  GI50: 3.55 µM
  LC50: 43.6 µM
  TGI: 14.4 µM
SN12C
  GI50: 5.37 µM
  TGI: 21.4 µM
  CC50: 56.2 µM
DU-145
  GI50: 7.76 µM
  LC50 (concentration killing 50% of starting cells): 50.1 µM
  TGI: 20.9 µM
PC-3
  GI50: 4.57 µM
  LC50 (concentration killing 50% of cells): 58.9 µM
  TGI: 20.4 µM
NCI-H322M
  GI50: 13.5 µM
  LC50 (concentration killing 50% of cells): 69.2 µM
  TGI: 30.9 µM
LOX IMVI
  GI50: 2.04 µM
  LC50: 43.6 µM
  TGI: 5.13 µM
SNB-75
  GI50: 5.25 µM
  LC50 (concentration killing 50% of starting cells): 44.7 µM
  TGI: 18.2 µM
KM12
  GI50: 3.72 µM
  LC50: 46.8 µM
  TGI: 14.4 µM
T47D
  GI50: 1.38 µM
  LC50 (concentration killing 50% of cells): 39.8 µM
  TGI: 6.03 µM

## CC/C(=C(/c1ccc(OCCN(C)C)cc1)c1ccc(OC(=O)CCC(=O)C2=C(C)/C(=C/c3[nH]c(-c4ccc[nH]4)cc3OC)N=C2C)cc1)c1ccccc1
SW-620
  GI50: 0.76 µM
  LC50 (concentration killing 50% of cells): > 100 µM
  TGI: 2.6 µM
UACC-257
  GI50: 3.39 µM
  TGI: 14.8 µM
  CC50: 79.7 µM
U-251
  GI50: 1.52 µM
  LC50: 33.2 µM
  TGI: 7.17 µM
MDA-MB-468
  GI50: 3.06 µM
  LC50: 61.3 µM
  TGI: 15.5 µM
UACC-62
  GI50: 1.81 µM
  TGI: 3.78 µM
  CC50: 7.88 µM
Malme-3M
  GI50: 2.73 µM
  LC50: 78.4 µM
  TGI: 6.53 µM
A549
  GI50: 2.66 µM
  LC50 (concentration giving 50% net cell kill): 55.9 µM
  TGI: 10.6 µM
HL-60(TB)
  GI50: 3.16 µM
  TGI: 8.98 µM
  CC50: > 100 µM
HCT-15
  GI50: 0.93 µM
  LC50: > 100 µM
  TGI: 4.58 µM
MDA-MB-435
  GI50: 2.55 µM
  TGI: 10.3 µM
  CC50: 50.5 µM
BT-549
  GI50: 4.29 µM
  LC50 (concentration killing 50% of cells present at time zero): 66.9 µM
  TGI: 21.5 µM
HOP-92
  GI50: 0.76 µM
  TGI: 4.12 µM
  CC50: 26.4 µM
HOP-62
  GI50: 1.43 µM
  TGI: 4.07 µM
  CC50: 49 µM
K562
  GI50: 2.39 µM
  LC50 (concentration killing 50% of cells): > 100 µM
  TGI: 6.4 µM
OVCAR-4
  GI50: 1.5 µM
  LC50 (concentration killing 50% of cells): 61.5 µM
  TGI: 14.8 µM
ACHN
  GI50: 2.61 µM
  LC50 (concentration killing 50% of cells): > 100 µM
  TGI: 17.1 µM
IGROV-1
  GI50: 3.66 µM
  LC50: > 100 µM
  TGI: 15.3 µM
M14
  GI50: 2.09 µM
  TGI: 5.19 µM
  CC50: > 100 µM
SK-MEL-5
  GI50: 1.53 µM
  LC50 (concentration killing 50% of cells): 5.25 µM
  TGI: 3.22 µM
TK-10
  GI50: 4.9 µM
  LC50: 41.7 µM
  TGI: 15.8 µM
SF-295
  GI50: 2.63 µM
  LC50: > 100 µM
  TGI: 9.12 µM
NCI-H522
  GI50: 1.95 µM
  LC50: 28 µM
  TGI: 5.89 µM
SN12C
  GI50: 3.09 µM
  TGI: 19.1 µM
  CC50: 66.6 µM
DU-145
  GI50: 3.28 µM
  LC50 (concentration killing 50% of starting cells): 41.2 µM
  TGI: 16.8 µM
PC-3
  GI50: 1.78 µM
  LC50 (concentration killing 50% of cells): 51.1 µM
  TGI: 17.2 µM
NCI-H322M
  GI50: 11.6 µM
  LC50 (concentration killing 50% of cells): 57.5 µM
  TGI: 25.7 µM
LOX IMVI
  GI50: 0.44 µM
  LC50: 5.13 µM
  TGI: 1.62 µM
SNB-75
  GI50: 2.47 µM
  LC50 (concentration killing 50% of starting cells): 62.9 µM
  TGI: 9.92 µM
KM12
  GI50: 1.2 µM
  LC50: 46.8 µM
  TGI: 10.8 µM
T47D
  GI50: 1.35 µM
  LC50 (concentration killing 50% of cells): > 100 µM
  TGI: 8.13 µM
